Screening results deposited in PubChem BioAssay by Johns Hopkins Ion Channel Center.
RGS4 pot – RGS4 potentiation or activation | 310,000 compounds, 0.92% hits | AID 463111 | HEK293 M3R/inducible RGS4, carbachol calcium flux Fluo4; stronger effect = lower value | B-score at 10 µM;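 active = B-score of the integrated calcium signal more than 4 SD below the library mean, with starting fluorescence not abnormally high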;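 note: negative B-score means reduced calcium response which marks RGS4 activation or potentiation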
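Assay system: Inducible-RGS4 HEK293 cells carrying M3 receptor | Schedule: Compound preincubation 20 min at room temperature before agonist | Signal: Kinetic calcium fluorescence imaging with Fluo4-AM dye, 2 µM | Read-out basis: B score from integrated fluorescence ratio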
MrgX1 PAM – human MrgX1 positive allosteric modulation, primary screen | 310,000 compounds, 0.63% hits | MrgX1-HEK293, Fluo-4 calcium flux, FDSS; stronger effect = higher value | B-score at 10 µM | AID 588675 | Q96LB2;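 active = plate-corrected calcium response at least 3 library SD above typical, normal starting fluorescence, not activating the receptor alone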;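 note: compound read alongside a low EC10 to EC30 dose of BAM8-22 agonist; peak minus trough fluorescence over baseline measured at the second addition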
Target sequence (Q96LB2 whole entry, looked up): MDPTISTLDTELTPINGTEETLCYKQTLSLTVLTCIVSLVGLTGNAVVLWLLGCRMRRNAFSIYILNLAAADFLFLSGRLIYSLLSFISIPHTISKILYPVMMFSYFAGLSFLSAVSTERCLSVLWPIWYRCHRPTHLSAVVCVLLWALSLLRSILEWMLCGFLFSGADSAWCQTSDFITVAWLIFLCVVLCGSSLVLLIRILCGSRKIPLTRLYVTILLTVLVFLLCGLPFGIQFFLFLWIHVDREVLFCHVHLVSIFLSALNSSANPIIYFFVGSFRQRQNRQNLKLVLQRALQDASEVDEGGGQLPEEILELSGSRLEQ
RGS4 block – inhibitors of human RGS4 | HEK293 M3R/RGS4 inducible, Fluo-4 calcium flux; stronger effect = higher value; triggered by carbachol at its EC20 | B-score at 10 µM | 310,000 compounds, 0.45% hits;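 active = B-score, a plate-corrected calcium signal, over three deviations above library mean, with baseline fluorescence within five deviations of library mean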;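 note: RGS4 expression induced by doxycycline in cells with stable M3 receptor; B-score is computed from the integrated fluorescence ratio over baseline after carbachol; higher B-score means a larger calcium signal and so more RGS4 inhibition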
Target sequence (P49798 whole entry, looked up): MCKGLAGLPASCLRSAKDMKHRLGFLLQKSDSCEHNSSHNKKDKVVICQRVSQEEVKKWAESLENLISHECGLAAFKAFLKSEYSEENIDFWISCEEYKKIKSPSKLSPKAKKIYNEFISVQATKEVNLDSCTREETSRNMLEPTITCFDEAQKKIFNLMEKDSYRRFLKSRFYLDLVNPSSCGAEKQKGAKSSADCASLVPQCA
MrgX1 ag – human MrgX1 receptor agonism, primary screen; Q96LB2; MrgX1-HEK293 cells, Fluo-4 calcium fluorescence, agonist mode; stronger effect = higher value; B-score at 10 µM; 310,000 compounds, 0.44% hits; AID 588627;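 active = calcium response B-score plate-corrected fluorescence ratio at least 3 library SD, with starting fluorescence B-score inside 5 SD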
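Test system: HEK293 cells stably expressing human MrgX1 receptor; Input: fifteen thousand cells per well; Dosing: compound delivered in addition one of three; Schedule: overnight seeding, then 1 h dark dye loading; Technique: Fluo-4 NW calcium fluorescence; Measure: B-scored fluorescence response ratio; Controls: positive and negative controls per plate.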
MrgX1 antag – human MrgX1 receptor antagonism, primary screen | Q96LB2 | MRGX1-HEK293 calcium flux, Fluo-4, BAM8-22 antagonism; stronger effect = lower value | B-score at 10 µM | 310,000 compounds, 1.3% hits | AID 588676;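 active = calcium-response B-score plate-corrected more than 3 library SD below zero, starting fluorescence within 5 deviations, no agonist response on first addition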;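 note: peak minus trough fluorescence over baseline after final BAM8-22 challenge near maximal dose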
MrgX1 antag conf – reconfirmed antagonist of human MrgX1 receptor signaling; remaining BAM8-22 calcium response % of control (stronger effect = lower value), % at 10 µM; shares compounds with MrgX1 antag; MrgX1-HEK293, BAM8-22 calcium flux, Fluo-4; stronger effect = lower value; 2,300 compounds, 19% hits;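 active = remaining agonist calcium response no higher than 100% minus 3 SD of agonist-only control wells, with starting fluorescence near control levels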;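 note: agonist BAM8-22 given at a near maximal EC90 to ECmax level; peak minus minimum fluorescence divided by baseline after agonist addition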
HEK293 Ca flux – MrgX1 antagonist counter-screen hit in parental HEK293 cells; 4,000 compounds, 2% hits; shares compounds with MrgX1 antag; fluorescence ratio F(max-min)/F0 at 10 µM; AID 624111; Fluo-4 calcium fluorescence, FDSS;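 active = duplicate-averaged calcium fluorescence ratio at least three times the standard deviation of buffer wells, a nonspecific response in parental cells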
HEK293 Ca counter – MrgX1 allosteric activator counter-screen hit in parental HEK293 cells; AID 624114; fluorescence ratio F(max-min)/F0 at 10 µM; shares compounds with MrgX1 antag; 4,000 compounds, 0.4% hits; parental HEK293 calcium flux, Fluo-4 fluorescence ratio; stronger effect = higher value;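 active = calcium fluorescence ratio, averaged over duplicates, at least 3 SD of the buffer-well ratio, meaning a nonspecific response in receptor-free cells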;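 note: untransfected parental HEK293 lacking MrgX1 used as counterscreen for MrgX1 allosteric activators; fluorescence change taken during the second addition on a kinetic imager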
HEK293 Ca cntr2 – MrgX1 activator counter-screen hit in parental HEK293 cells; shares compounds with MrgX1 antag; Fluo-4 calcium fluorescence (FDSS); stronger effect = higher value; fluorescence ratio F(max-min)/F0 at 10 µM; 4,000 compounds, 8.7% hits;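 active = calcium fluorescence ratio at least three times the spread of buffer wells, meaning a non-specific response in parental cells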
* hit, by the source's call. In the library only some 3.5% were active in any assay of this set; here they are far more common.

Screening COc1ccc(Nc2ccc(N3C(=O)CC(C)C3=O)cc2[N+](=O)[O-])cc1OC (stereo not given) returned RGS4 pot inactive, MrgX1 PAM inactive, RGS4 block inactive, MrgX1 ag inactive and MrgX1 antag inactive.
COCc1nc(-c2ccc(-c3ccc(OC)cc3)nc2OC)no1 was read as RGS4 pot inactive, MrgX1 PAM inactive, RGS4 block inactive, MrgX1 ag inactive, MrgX1 antag -11.5*, MrgX1 antag conf inactive, HEK293 Ca flux inactive, HEK293 Ca counter inactive and HEK293 Ca cntr2 inactive.
`O=C(c1ccc(Cn2c(=S)[nH]c3ccccc3c2=O)cc1)N1CCN(c2ccccn2)CC1` gave RGS4 pot inactive, MrgX1 PAM inactive, RGS4 block inactive, MrgX1 ag inactive, MrgX1 antag -8.03*, MrgX1 antag conf 84.1%*, HEK293 Ca flux inactive, HEK293 Ca counter inactive and HEK293 Ca cntr2 inactive.
For CCOC(=O)N1CCC(NC(=O)CN(C)S(=O)(=O)c2cc3c(cc2Cl)NC(=O)CO3)CC1 the results were RGS4 pot inactive, MrgX1 PAM inactive, RGS4 block inactive, MrgX1 ag inactive, MrgX1 antag -5.2*, MrgX1 antag conf inactive, HEK293 Ca flux inactive, HEK293 Ca counter inactive and HEK293 Ca cntr2 inactive.
For COc1ccc(N2CC(C(=O)Nc3ccccc3C(=O)NC3CC3)CC2=O)cc1 (stereo not given) the results were RGS4 pot inactive, MrgX1 PAM inactive, RGS4 block inactive, MrgX1 ag inactive and MrgX1 antag inactive.
`COc1cc(C(=O)C(=O)c2ccc(O)c(OC)c2)ccc1O` gave RGS4 pot inactive, MrgX1 PAM inactive, RGS4 block inactive, MrgX1 ag inactive and MrgX1 antag inactive.
`COc1ccccc1-c1nnc(C2CCN(S(=O)(=O)c3ccccc3[N+](=O)[O-])CC2)o1` gave RGS4 pot inactive, MrgX1 PAM inactive, RGS4 block inactive, MrgX1 ag inactive and MrgX1 antag inactive.
For CCc1ccc(N(CC)C(=O)Cc2c(C(=O)O)n(C)c3ccccc23)cc1 the results were RGS4 pot inactive, MrgX1 PAM inactive, RGS4 block inactive, MrgX1 ag inactive, MrgX1 antag -6.58*, MrgX1 antag conf inactive, HEK293 Ca flux inactive, HEK293 Ca counter inactive and HEK293 Ca cntr2 inactive.
For Nc1ccc(C(=O)Nc2nccs2)cc1 the results were RGS4 pot inactive, MrgX1 PAM inactive, RGS4 block inactive, MrgX1 ag inactive and MrgX1 antag inactive.
For COc1ccc(NC(=S)N2CCCC(c3nc4ccc(C)cc4[nH]3)C2)cc1 (stereo not given) the results were RGS4 pot inactive, MrgX1 PAM inactive, RGS4 block inactive, MrgX1 ag inactive, MrgX1 antag -9.53*, MrgX1 antag conf inactive, HEK293 Ca flux inactive, HEK293 Ca counter inactive and HEK293 Ca cntr2 inactive.
COc1ccccc1N(CC(O)CN1CCC(C)CC1)S(=O)(=O)c1ccccc1 (stereo not given) was read as RGS4 pot inactive, MrgX1 PAM inactive, RGS4 block inactive, MrgX1 ag inactive and MrgX1 antag inactive.
For Cc1ccc(NC(=O)c2ccccc2-c2ccccc2C(=O)O)cc1 the results were RGS4 pot inactive, MrgX1 PAM inactive, RGS4 block inactive, MrgX1 ag inactive, MrgX1 antag -6.62*, MrgX1 antag conf inactive, HEK293 Ca flux inactive, HEK293 Ca counter inactive and HEK293 Ca cntr2 inactive.
O=C(CSc1nnc(NC(=O)C2CC(=O)N(c3ccc(F)cc3)C2)s1)NC1CCCC1 (stereo not given) was read as RGS4 pot inactive, MrgX1 PAM inactive, RGS4 block inactive, MrgX1 ag inactive, MrgX1 antag -4.88*, MrgX1 antag conf inactive, HEK293 Ca flux inactive, HEK293 Ca counter inactive and HEK293 Ca cntr2 inactive.
`CCc1cccc(C)c1NC(=O)C1=C(C(=O)O)CCCC1` gave RGS4 pot inactive, MrgX1 PAM inactive, RGS4 block inactive, MrgX1 ag inactive, MrgX1 antag -7.79*, MrgX1 antag conf inactive, HEK293 Ca flux inactive, HEK293 Ca counter inactive and HEK293 Ca cntr2 inactive.
Cc1oc(-c2ccccc2)nc1C(=O)Nc1nccs1 was read as RGS4 pot inactive, MrgX1 PAM inactive, RGS4 block inactive, MrgX1 ag inactive, MrgX1 antag -5.69*, MrgX1 antag conf inactive, HEK293 Ca flux inactive, HEK293 Ca counter inactive and HEK293 Ca cntr2 inactive.
`COc1cc(NC(=O)c2cc3ccccc3cc2O)c(OC)cc1Cl` gave RGS4 pot inactive, MrgX1 PAM inactive, RGS4 block inactive, MrgX1 ag inactive and MrgX1 antag inactive.
`c1ccc(N2CC[N+]3(CCCC3)CC2)nc1` gave RGS4 pot inactive, MrgX1 PAM inactive, RGS4 block inactive, MrgX1 ag inactive and MrgX1 antag inactive.
`Cc1nc(N2CCCCCC2)c2ccccc2n1` gave RGS4 pot inactive, MrgX1 PAM inactive, RGS4 block inactive, MrgX1 ag inactive, MrgX1 antag -4.75*, MrgX1 antag conf inactive, HEK293 Ca flux inactive, HEK293 Ca counter inactive and HEK293 Ca cntr2 inactive.
For CCO[C@@H]1OC(C(=O)Nc2ccccc2)=C[C@H](c2ccc(Br)cc2)[C@H]1CCCO the results were RGS4 pot inactive, MrgX1 PAM inactive, RGS4 block inactive, MrgX1 ag inactive, MrgX1 antag -10.1*, MrgX1 antag conf inactive, HEK293 Ca flux inactive, HEK293 Ca counter inactive and HEK293 Ca cntr2 inactive.
Screening Cc1ccc2c(c1)COc1c3ccc(C(=O)N[C@@H](CO)C(C)C)cc3nn1-2 returned RGS4 pot inactive, MrgX1 PAM inactive, RGS4 block inactive, MrgX1 ag inactive, MrgX1 antag -5.66*, MrgX1 antag conf inactive, HEK293 Ca flux inactive, HEK293 Ca counter inactive and HEK293 Ca cntr2 inactive.
CCOC(=O)c1ccc(NC(=O)c2ccc(C)c(S(=O)(=O)N3CCOCC3)c2)cc1 was read as RGS4 pot inactive, MrgX1 PAM inactive, RGS4 block inactive, MrgX1 ag inactive, MrgX1 antag -10.9*, MrgX1 antag conf 21.3%*, HEK293 Ca flux inactive, HEK293 Ca counter inactive and HEK293 Ca cntr2 inactive.
